Reference: ChEMBL document CHEMBL1641391, “Caffeic acid esters and lignans from Piper sanguineispicum” (J Nat Prod, 2010)

How the values were obtained:
Leishmania amazonensis = experiment: Antileishmanial activity against Leishmania amazonensis MHOM/BR/76/LTB-012 axenic amastigotes after 72 hrs by MTT assay; assay type: functional, organism-based; details: MHOM/BR/76/LTB-012, 72 h
Method in brief: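 Axenic amastigotes kept by weekly subpassage in MAA/20 medium, 32 ± 1 °C, 5% CO2. Seeded in 96-well plates. Compounds in DMSO tested at four concentrations (50–0.05 µg/mL or 50–0.2 µg/mL, depending on compound) for 72 h. MTT added for 4 h, stopped with 2-propanol/SDS, OD read at 570 nm. % inhibition computed against untreated control; IC50 from inhibition curve. Triplicates; amphotericin B reference.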

[1] = Cytotoxicity against mouse peritoneal macrophages assessed as cell viability after 48 hrs by hematocytometer; assay type: cell-based; details: Peritoneal macrophage cell
Vero = experiment: Cytotoxicity against african green monkey Vero cells assessed as [3H]-hypoxanthine incorporation after 48 hrs; assay type: cell-based; details: Chlorocebus sabaeus
Method in brief: (§1)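 Cells grown in RPMI with 10% fetal calf serum and exposed to serial compound dilutions for 48 h. Growth measured by [3H]-hypoxanthine incorporation relative to untreated control cultures. Inhibition percentages plotted versus concentration; IC50 read graphically.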

MCF7 = experiment: Cytotoxicity against human MCF7 cells assessed as [3H]-hypoxanthine incorporation after 48 hrs; assay type: cell-based; method in brief: as §1

Compound	IC50 (Leishmania amazonensis) [µM]	IC50 [1] [µM]	IC50 (Vero) [µM]	IC50 (MCF7) [µM]
CCC[C@H](C)OC(=O)/C=C/c1ccc(O)c(O)c1	2	72	62	14
CCCCC[C@H](C)OC(=O)/C=C/c1ccc(O)c(O)c1	10	16.1	89.8	10.6
CCCCCCC[C@H](C)OC(=O)/C=C/c1ccc(O)c(O)c1	1.8	12.7	31	3.2
O=C1OC[C@H]([C@H](O)c2ccc3c(c2)OCO3)[C@H]1Cc1ccc2c(c1)OCO2	79.4		114	151
C[C@@H]1[C@H](O)[C@@H](C)/C=C/C=C/C=C/C=C/C=C/C=C/C=C/[C@H](O[C@@H]2O[C@H](C)[C@@H](O)[C@H](N)[C@@H]2O)C[C@@H]2O[C@](O)(C[C@@H](O)C[C@@H](O)[C@H](O)CC[C@@H](O)C[C@@H](O)CC(=O)O[C@H]1C)C[C@H](O)[C@H]2C(=O)O [AMPHOTERICIN B]	0.11	3.6		
O=C(O)/C=C/c1ccc(O)c(O)c1 [CAFFEIC ACID]	17.8	> 550	> 550	> 550
OC[C@H](Cc1ccc2c(c1)OCO2)[C@H](CO)Cc1ccc2c(c1)OCO2 [DIHYDROCUBEBIN]	> 140		83.8	89.4
O=C(CC(CO)C(=O)c1ccc2c(c1)OCO2)c1ccc2c(c1)OCO2 (stereo not given) [JUSTIFLORINOL]	> 140		> 281	140
O=C1OC[C@H]([C@H](O)c2ccc3c(c2)OCO3)[C@H]1C(=O)c1ccc2c(c1)OCO2 [SANGUINOLIGNAN A]	36.7	> 260	109	146
O=C1OC[C@@H]([C@H](O)c2ccc3c(c2)OCO3)[C@H]1C(=O)c1ccc2c(c1)OCO2 [SANGUINOLIGNAN B]	> 130		> 260	250
COc1ccc([C@@H](OC(C)=O)[C@H]2COC(=O)[C@@H]2C(=O)c2ccc3c(c2)OCO3)cc1OC [SANGUINOLIGNAN C]	105		> 226	79.2
CC(=O)O[C@H](c1ccc2c(c1)OCO2)[C@H]1C(=O)OC[C@@H]1C(=O)c1ccc2c(c1)OCO2 [SANGUINOLIGNAN D]	69.7		82.1	17.1
